Test: Toxicity liver stage against HepG2, at 10uM
Type: cell-based
Set-up: test concentration 10 uM, cell line HepG2-A16-CD81EGFP
Conditions: human, HepG2-A16-CD81EGFP cells; read-out: INHIBITION
How it was run: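 Uninfected HepG2-A16-CD81EGFP cells, 3 × 10^3 per well, 1536-well, plated on prespotted compound at 10 μM final, parasite-free screening media added to match infected plates; puromycin 10 μM positive, DMSO 0.5% negative; run in parallel with 48 h PbLuc assay at 37 °C, 5% CO2; viability by CellTiter-Glo luminescence, normalized to controls.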

CC(NC(=O)NCCCNS(C)(=O)=O)c1ccncc1 (stereo not drawn)
cytotoxicity at 10 µM: 1.08%

O=C(CCC1CCCCO1)NCc1cnn(-c2ccc(F)cc2F)c1 (stereo not drawn)
cytotoxicity at 10 µM: -11.4%

CN(C)S(=O)(=O)N1CC[C@]2(C[C@H](Oc3cccnc3)CO2)C1
cytotoxicity at 10 µM: -0.465%

O=C(CCn1ccnc1)N1CC[C@H](Oc2ccc(F)cc2)[C@@H](O)CC1
cytotoxicity at 10 µM: -3.06%

CC(=O)Nc1ccc(C(=O)N(C)Cc2cccc(F)c2)s1
cytotoxicity at 10 µM: 2.82%

c1cnnc(N2CCCC2CNc2ncnc3c2CCC3)c1 (stereo not drawn)
cytotoxicity at 10 µM: -0.626%

COCC(=O)N1Cc2nccn2CC(Cn2ncccc2=O)C1 (stereo not drawn)
cytotoxicity at 10 µM: 5.23%

O=C1CCNc2ncc(-c3ccccc3Cl)cc2CN1C1CC1
cytotoxicity at 10 µM: 8.89%

CC(O)C1CCN(C(=O)Nc2nc(-c3ccccc3)ns2)CC1 (stereo not drawn)
cytotoxicity at 10 µM: -135%

CCc1nc(CN2CCCN(C(=O)CCc3ccco3)CC2)cs1
cytotoxicity at 10 µM: 1.42%

CN(C)C[C@@H]1CN(C(=O)CCC2CCCC2)C[C@@H]1CO
cytotoxicity at 10 µM: -2.94%

Cc1nnc2n1CCN(CC(=O)NC(C)c1cc3ccccc3o1)C2 (stereo not drawn)
cytotoxicity at 10 µM: -9.79%

Cc1ccn(-c2ccnc(N3CCN(c4ncccn4)CC3)n2)n1
cytotoxicity at 10 µM: 13.4%

CCCn1c(N2CCCC2)nc2c(C)nn(C)c2c1=O
cytotoxicity at 10 µM: 2.33%

CCc1nnc2n1CCN(C(=O)c1nc(-c3ccco3)sc1C)C2
cytotoxicity at 10 µM: -1.19%

COCC(=O)Nc1nccn1Cc1ccc(Br)cc1
cytotoxicity at 10 µM: -55.1%

NCC1[C@H]2CN(Cc3ccccc3F)C[C@@H]12 (stereo partly drawn)
cytotoxicity at 10 µM: -7.52%

CC(=O)Nc1nc(C(=O)N2CCCC2c2ccc(Br)cc2)cs1 (stereo not drawn)
cytotoxicity at 10 µM: -18.4%

CN(CCc1nc(-c2cccc(Cl)c2)no1)CCn1cccn1
cytotoxicity at 10 µM: 8.86%

O=C(Cn1cc(Cl)cn1)N1CCCC(c2ccn[nH]2)C1 (stereo not drawn)
cytotoxicity at 10 µM: -22.5%

Cc1cc(C[C@@H]2COC[C@@H]2NC(=O)CN2CCCN(C)CC2)on1
cytotoxicity at 10 µM: -15%

CC(C)N1CCO[C@H]2CN(C(=O)c3ccsc3)C[C@H]21
cytotoxicity at 10 µM: -72%

CNC(=O)CCc1cccc(OC2CCCC2)c1
cytotoxicity at 10 µM: -0.408%

COCc1nn(C)c2c1CN(Cc1cnn(C)c1)CC2
cytotoxicity at 10 µM: 1.64%

CCOc1ccccc1C(C(=O)O)N(C)Cc1nnc(C)o1 (stereo not drawn)
cytotoxicity at 10 µM: -9.77%

CC1c2ccc(F)cc2CCN1C(=O)c1nc(=O)[nH][nH]1 (stereo not drawn)
cytotoxicity at 10 µM: 15.6%

Cc1nccn1-c1ccc(=O)n(CCNC(=O)c2c(F)cccc2Cl)n1
cytotoxicity at 10 µM: -9.98%

COCCN(Cc1ccc(C)cc1)Cc1c[nH]cn1
cytotoxicity at 10 µM: -42.3%

COc1cc(OC)cc(C(=O)NCC(c2cccn2C)N2CCCC2)c1 (stereo not drawn)
cytotoxicity at 10 µM: 11.2%

COCCNC(=O)C[C@@H]1COC[C@H]2CN(C(=O)COC)C[C@@H]12
cytotoxicity at 10 µM: -96.5%

CCN1C(=O)CC[C@@H]2[C@H]1CCN2S(=O)(=O)Cc1ccc(C)cc1
cytotoxicity at 10 µM: 0.0218%

Cc1ccc2nc(NCCN3CCOCC3)n(C)c(=O)c2c1
cytotoxicity at 10 µM: 9.26%

CC(C)Oc1cccc(CNC(=O)NC2(CO)CCCC2)c1
cytotoxicity at 10 µM: -57.1%

Cc1ccc(Br)cc1S(=O)(=O)NCCc1nnc[nH]1
cytotoxicity at 10 µM: -5.89%

O=S(=O)(c1cccnc1)N1CCN(Cc2nc(-c3ccco3)cs2)CC1
cytotoxicity at 10 µM: 5.94%

CC(NC(=O)CCn1c(=O)oc2ccccc21)c1ccccn1 (stereo not drawn)
cytotoxicity at 10 µM: -3.34%

CC(NCC1CCS(=O)(=O)CC1)c1cccc(OC(F)F)c1 (stereo not drawn)
cytotoxicity at 10 µM: -5.16%

O=C(CCc1cccs1)N1CCC(N2CCNC2=O)CC1
cytotoxicity at 10 µM: 5.37%

CCC(NC(=O)C1CCN(S(C)(=O)=O)CC1)c1ccc(C)cc1C (stereo not drawn)
cytotoxicity at 10 µM: -10.6%

O=C(Nc1cccc(N2CCN(CC3CC3)CC2)c1)N1CCCC1
cytotoxicity at 10 µM: 0.441%

Cc1noc(C)c1-c1cncc(C2CCCN2Cc2ncccc2F)n1 (stereo not drawn)
cytotoxicity at 10 µM: 7.84%

CCN(Cc1nonc1C)C(=O)Cn1nc(C(F)(F)F)cc1C1CC1
cytotoxicity at 10 µM: 1.45%

CC(C(=O)NCC1CCN(c2ccncc2)CC1)S(C)(=O)=O (stereo not drawn)
cytotoxicity at 10 µM: 17.4%

COc1ccc(OC)c(C(C)NS(=O)(=O)c2cnn(C)c2)c1 (stereo not drawn)
cytotoxicity at 10 µM: -3.35%

CC(C)N(C)Cc1ccccc1CNc1ccc2nncn2n1
cytotoxicity at 10 µM: 0.425%

c1c2c(nn1CC1CCOCC1)C(CNC1CCOCC1)OCC2 (stereo not drawn)
cytotoxicity at 10 µM: 5.83%

CS(=O)(=O)NC[C@@H]1OC[C@H]2CN(C(=O)c3cnccn3)CC[C@H]21
cytotoxicity at 10 µM: 2.98%

Cc1ccsc1C(=O)Nc1ccc(N2CCC(O)CC2)c(C#N)c1
cytotoxicity at 10 µM: 33.2%

CC(C(=O)N1CCOCC1)S(=O)(=O)Cc1nc(C(C)(C)C)no1 (stereo not drawn)
cytotoxicity at 10 µM: -3.82%

COc1ccc(C(C(=O)O)N(C)CCN2CCOCC2)c(C)c1 (stereo not drawn)
cytotoxicity at 10 µM: 2.66%

O=C(Nc1ccccc1OCc1ccccn1)NC1CCOCC1
cytotoxicity at 10 µM: 6.78%

CC(C)NC(=O)N1CCN(C(=O)NC(C)C)CC2(CNC(=O)C2)C1
cytotoxicity at 10 µM: 3.3%

CCCS(=O)(=O)NCc1cccnc1OCC
cytotoxicity at 10 µM: -7.87%

CCC(C)NC(=O)c1sccc1-n1cnnn1 (stereo not drawn)
cytotoxicity at 10 µM: 5.45%

Cc1ccc(C(C(=O)NCCc2nc(C)cc(C)n2)N(C)C)cc1 (stereo not drawn)
cytotoxicity at 10 µM: -1.3%

CC(C)(NCC(=O)NC(=O)NC1CC1)c1ccc2c(c1)OCO2
cytotoxicity at 10 µM: -1.27%

Cc1cc(OCc2cccc(F)c2)ccc1NC(=O)C(C)NC(N)=O (stereo not drawn)
cytotoxicity at 10 µM: -1.47%

COC(=O)CN(C)Cc1cc(Br)cs1
cytotoxicity at 10 µM: -2.45%

CC(C#N)NS(=O)(=O)c1ccc2c(c1)N(C)CCC2 (stereo not drawn)
cytotoxicity at 10 µM: -4.28%

O=C([C@H]1CC[C@@H]2[C@@H](CCN2Cc2nccs2)O1)N1CCOCC1
cytotoxicity at 10 µM: -0.891%

CN1CCN(C2CCN(CCOc3ccccc3F)CC2)C1=O
cytotoxicity at 10 µM: 0.174%

CN(C)CCCNC(=O)c1nc(Cc2c(Cl)cccc2Cl)no1
cytotoxicity at 10 µM: -0.31%

CCN(CC)CCNCC1CCOC(C)(C)C1 (stereo not drawn)
cytotoxicity at 10 µM: -6.87%

Cc1cccnc1NC(=O)NCc1ccc(N2CCNC(=O)C2)cc1
cytotoxicity at 10 µM: -8.85%

CCOCC1CN(CCN(C)C)Cc2cnn(CC3CCCC3)c21 (stereo not drawn)
cytotoxicity at 10 µM: 5.77%

Cc1cc(NC(=O)NCC(O)c2ccc(F)c(F)c2)n(C)n1 (stereo not drawn)
cytotoxicity at 10 µM: -21.1%

Clc1cc(N2CCN3CCCCC3C2)nc2[nH]ccc12 (stereo not drawn)
cytotoxicity at 10 µM: -9.74%

Cc1ccnc(NCc2cn3nc(C)sc3n2)n1
cytotoxicity at 10 µM: -0.449%

COCC1CN(CC2CC2)Cc2ncn(CC3CC3)c21 (stereo not drawn)
cytotoxicity at 10 µM: 4.42%

CC(C)(C)c1nc(CN2CCCC2Cn2cccn2)no1 (stereo not drawn)
cytotoxicity at 10 µM: 0.222%

CN(C)c1cc(C2CCCNC2)ccn1 (stereo not drawn)
cytotoxicity at 10 µM: -2.68%

c1coc(-c2nc(CN3CCOC(Cn4cccn4)C3)cs2)c1 (stereo not drawn)
cytotoxicity at 10 µM: -6.45%

Cc1cccnc1CN1CCC(c2nnc(Cn3cccn3)n2C)CC1
cytotoxicity at 10 µM: -11.5%

COc1ccc(NC(=O)NCc2cccc(N(C)C)n2)c(Cl)c1
cytotoxicity at 10 µM: 21.8%

Cc1ccc(CNc2ccccc2-n2ccc(C)n2)nc1
cytotoxicity at 10 µM: 5.7%

COCCN1C(=O)[C@@H]2CC[C@H]1CN(S(=O)(=O)c1ccc(C#N)cc1)C2
cytotoxicity at 10 µM: -2.59%

O=C1CCC(=O)N1CCN1CCOC(c2ccsc2)C1 (stereo not drawn)
cytotoxicity at 10 µM: 7.55%

Cc1ccccc1-n1cnnc1SCC1CCCCO1 (stereo not drawn)
cytotoxicity at 10 µM: 11.8%

CS(=O)(=O)CCN1CCc2c(ncn2C2CC2)C1
cytotoxicity at 10 µM: -6.06%

Cc1nnc(CN(C)C2CCN(c3cccc(-c4cscn4)c3)CC2)o1
cytotoxicity at 10 µM: -7.3%

CC(C)NC1CCc2c(ccc(=O)n2CCN2CCCC2=O)C1 (stereo not drawn)
cytotoxicity at 10 µM: 9.52%

CCc1nc(N2CCC3(CC2)CC(=O)N(Cc2ccc(Cl)cc2)C3)no1
cytotoxicity at 10 µM: 4.48%

CCN(Cc1ccccc1)C(=O)CN1CCOC(Cn2cncn2)C1 (stereo not drawn)
cytotoxicity at 10 µM: -6.31%

CN1CCN(Cc2cnc3n2CCN(CCc2ccccc2)C3)CC1
cytotoxicity at 10 µM: -6.98%

CC(NC(N)=O)C(=O)N(C)Cc1cccc(C(F)(F)F)c1 (stereo not drawn)
cytotoxicity at 10 µM: -5.14%

Cc1cccn2cc(CN3CCCC(c4ccn[nH]4)C3)nc12 (stereo not drawn)
cytotoxicity at 10 µM: -5.95%

Cc1ccccc1CS(=O)(=O)c1nnc(N2CCOCC2)s1
cytotoxicity at 10 µM: -9.61%

CCc1nncn1CCNC(=O)Nc1ccc2c(c1)CCCO2
cytotoxicity at 10 µM: 1.79%

Cc1cc(CN(C)Cc2ncc(C(C)(C)C)o2)no1
cytotoxicity at 10 µM: 2.58%

O=C(c1ccsc1)N1CCc2c(nc(-c3ccncc3)[nH]c2=O)C1
cytotoxicity at 10 µM: -1.67%

Cc1cccc(OC2CCN(c3ncc(C#N)cc3Cl)CC2)n1
cytotoxicity at 10 µM: 8.13%

Cc1cc(CNC(=O)CCc2ccc(S(N)(=O)=O)cc2)no1
cytotoxicity at 10 µM: 7.81%

Cc1nn(C)c(C)c1C1CCCN1Cc1nc(N)c2ccccc2n1 (stereo not drawn)
cytotoxicity at 10 µM: -16%

CC(C(=O)N1CCCC1)N1CCN(c2ncc(Cl)cn2)CC1 (stereo not drawn)
cytotoxicity at 10 µM: -3.34%

COCCNC(=O)CN1CCN(c2nc(C)cs2)CC1
cytotoxicity at 10 µM: -13.2%

CC(C)(C)c1n[nH]c(C2CN(C(=O)c3csnn3)CCO2)n1 (stereo not drawn)
cytotoxicity at 10 µM: -2.44%

O=C(CSc1nc2n[nH]cc2c(=O)n1-c1ccccc1)N1CCOCC1
cytotoxicity at 10 µM: -8.21%

COc1cc(F)ccc1-c1cc(CO)ccn1
cytotoxicity at 10 µM: 6.58%

COCCN1CCc2c(c(COc3cccnc3)nn2C)C1
cytotoxicity at 10 µM: -113%

CC(C)c1cccc(NC(=O)Cn2c(=O)n(C)c(=O)c3sccc32)c1
cytotoxicity at 10 µM: 42%

O=C(NC[C@H]1C[C@@H]2CCN1C[C@@H]2CN1CCCCC1)c1ccco1
cytotoxicity at 10 µM: 7.32%

Cn1ccnc1CN1CCOC[C@H]1c1nc(C(C)(C)C)co1
cytotoxicity at 10 µM: -4.13%

CC(C)[C@H](NC(=O)NC1CCS(=O)(=O)C1)C(=O)NCc1ccc(Cl)cc1 (stereo partly drawn)
cytotoxicity at 10 µM: 3.09%

Cn1cc(N2CCC3(CCCN(Cc4ccc(F)cc4)C3)C2=O)cn1 (stereo not drawn)
cytotoxicity at 10 µM: -73.4%

CCOC(=O)c1sc2ccsc2c1CNC(=O)C(C)OC (stereo not drawn)
cytotoxicity at 10 µM: -4.07%

c1nnc(Nc2cncc(C3CCCN3CC3CC3)n2)s1 (stereo not drawn)
cytotoxicity at 10 µM: 3.01%

CC(C)Cc1noc(CNc2cc3c(cc2Cl)OCCCO3)n1
cytotoxicity at 10 µM: 6.48%

c1ccc(-c2cnc(CN3CCn4c(nnc4C4CC4)C3)o2)cc1
cytotoxicity at 10 µM: -7.67%

COCc1noc(C2(c3ccc(F)cc3)CC2)n1
cytotoxicity at 10 µM: -2.93%

N#Cc1ccccc1N1CC2(CCCCN2CC2CC2)CC1=O (stereo not drawn)
cytotoxicity at 10 µM: 10.7%

Cc1nc(N2CCN3CCCCC3C2)nc2cc(S(C)(=O)=O)ccc12 (stereo not drawn)
cytotoxicity at 10 µM: -6.25%

CC(NC(=O)N1CCN(c2ccccc2)CC1)c1nncn1C (stereo not drawn)
cytotoxicity at 10 µM: 2.36%

COC(=O)Cn1nc(-c2ccccc2F)ccc1=O
cytotoxicity at 10 µM: 8.01%

Source: ChEMBL document CHEMBL4513216, “Probing the Open Global Health Chemical Diversity Library for Multistage-Active Starting Points for Next-Generation Antimalarials” (ACS Infect Dis, 2020)
